pEC50: −log10 of the molar value.
Columns and labels:
S. mansoni adult worms = conditions: read-out: EC50 for S. mansoni adult worms; cited from earlier work
Caenorhabditis elegans = assay: Lethal toxicity assay in C. elegans; format: in vivo; conditions: L4-stage larvae, Bristol N2 strain, 24 h, 21 °C
In short: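 C. elegans Bristol N2 was grown on NGM plates seeded with E. coli OP50. Synchronized L4 larvae, 60/well in M9 medium, were exposed to test compound starting at 1,000 µM, with ivermectin reference and 1% DMSO negative control. Viability was scored by movement after 24 h at 21 °C. Triplicate; LD50 from sigmoidal dose-response curves.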

[1] = system: Schistosoma mansoni adult worms; assay: In vitro assay with adult S. mansoni; format: cell-based; conditions: concentrations starting from 50 µM, up to 72 h
In short: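 S. mansoni (Belo Horizonte strain) adults were perfused from the hepatic portal vein of Swiss mice 49 days post-infection. One worm pair/well in RPMI 1640 with 10% FBS, penicillin and streptomycin; test compound starting at 50 µM, with praziquantel, metal salts and 1% DMSO controls; 37 °C, 5% CO₂, up to 72 h. Viability by inverted microscope at 0, 24, 48 and 72 h; death meant no movement ≥1 min after gentle stimulation. Triplicate; EC50 by sigmoidal fit.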

[2] = system: Angiostrongylus cantonensis L1 larvae; assay: In vitro assay with A. cantonensis L1 larvae; format: cell-based; conditions: for activity against A. cantonensis: L1 larvae, concentrations starting from 50 µM, 24 h
In short: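 A. cantonensis (NPDN-AC strain, cycled through B. glabrata and Wistar rats) L1 larvae were recovered from rat feces by the Rugai technique and washed in RPMI 1640 with antibiotics. About 100 larvae/well were exposed to test compound starting at 50 µM at 21 °C, with drug-free medium, metal salt and 1% DMSO controls. Viability was checked microscopically at 0 and 24 h; efficacy meant ≥60% larvae immobile.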

2-oxopopulifolic acid methyl ester
pEC50 (S. mansoni adult worms): 4.30

CC1=CC(=O)CC2[C@]1(C)CC[C@@H](C)[C@]2(C)CCC(C)CC(=O)O (some centres unmarked) [2-oxopopulifolic acid]
pEC50 (S. mansoni adult worms): 4.30

O=C1C(=O)c2cccnc2-c2ncccc21.O=C1C(=O)c2cccnc2-c2ncccc21.[Ag+].[O-][Cl+3]([O-])([O-])[O-] [Ag-phendione, [Ag(phendione)2](ClO4)]
C. elegans LD50 (Caenorhabditis elegans): 167 µM

O=[N+]([O-])[O-].[Ag+] [AgNO₃]
antischistosomal activity [1]: no antischistosomal activity
activity against A. cantonensis [2]: no activity

O.O.O.O.O.O.O.O.O=C1C(=O)c2cccnc2-c2ncccc21.O=C1C(=O)c2cccnc2-c2ncccc21.O=C1C(=O)c2cccnc2-c2ncccc21.[Cu+2].[O-][Cl+3]([O-])([O-])[O-].[O-][Cl+3]([O-])([O-])[O-] [Cu-phendione, [Cu(phendione)3](ClO4)2·8H2O]
C. elegans LD50 (Caenorhabditis elegans): 280 µM

O.O.O.O.O.O=S(=O)([O-])[O-].[Cu+2] [CuSO₄·5 H₂O]
antischistosomal activity [1]: no antischistosomal activity
activity against A. cantonensis [2]: no activity

O=C1C(=O)c2cccnc2-c2ncccc21 [Phendione, 1,10-phenanthroline-5,6-dione]
larval motility compared to the control group ([2]; A. cantonensis L1 larvae): significantly reduced
C. elegans LD50 (Caenorhabditis elegans): 719 µM

Cc1ccc(C(C)C)cc1O [carvacrol]
pEC50 (S. mansoni adult worms): 4.25

CC(=O)Oc1cc(C(C)C)ccc1C [carvacryl acetate]
pEC50 (S. mansoni adult worms): 4.38

C=C1C(=O)O[C@@H]2/C=C(\CO)CC/C=C(\C)C[C@H](OC(=O)C(=C)[C@@H](O)CO)[C@@H]12 [cnicin]
pEC50 (S. mansoni adult worms): 4.30

O=c1c(O)c(-c2ccc(O)cc2)oc2cc(O)cc(O)c12 [kaempferol]
pEC50 (S. mansoni adult worms): 4.09

C/C=C/c1cc(OC)c2c(c1)[C@H](C)[C@@H](c1ccc(O)c(OC)c1)O2 [licarin A]
pEC50 (S. mansoni adult worms): 4.52

C=CC(C)(C)c1cc(/C=C/C(=O)c2ccc(O)cc2)c(OC)cc1O [licochalcone A]
pEC50 (S. mansoni adult worms): 4.30

Ivermectin
C. elegans LD50 (Caenorhabditis elegans): 4.1 µM

Source: article PMC11807182 (Scientific Reports, 2025)
